How the values were obtained:
DU-145 = experiment: Cytotoxicity against human DU145 cells by SRB assay; format: functional
SK-OV-3 = experiment: Cytotoxicity against human SKOV3 cells by SRB assay; format: functional
NCI-H460 = experiment: Cytotoxicity against human NCI-H460 cells by SRB assay; format: functional
[1] = Inhibition of bovine brain tubulin assembly after 20 mins; parameters: species or system Bos taurus
Summary of the method: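 Bovine brain tubulin (10 µM) was preincubated with varying compound concentrations in glutamate buffer at 30 °C and then cooled to 0 °C. GTP was added, and the mixtures were warmed to 30 °C in a recording spectrophotometer. Assembly was followed turbidimetrically.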

With `COc1ccc(/C=C/c2cc(OC)c(OC)c(OC)c2)c(O[C@@H]2O[C@H](C(=O)O)[C@@H](O)[C@H](O)[C@H]2O)c1O` the GI50 (DU-145) was greater than 88000 nM, the GI50 (SK-OV-3) was 30000 nM and the GI50 (NCI-H460) was 26000 nM.
With `COc1cc(/C=C\c2ccc(OC)c(O[C@@H]3O[C@H](C(=O)O)[C@@H](O)[C@H](O)[C@H]3O)c2O)cc(OC)c1OC` the GI50 (DU-145) was 3300 nM, the GI50 (SK-OV-3) was 2100 nM and the GI50 (NCI-H460) was 1800 nM.
Compound `COc1cc(/C=C/c2ccc(OC)c(O[C@@H]3O[C@H](C(=O)O)[C@@H](O)[C@H](O)[C@H]3O)c2O)cc(OC)c1OC` has a GI50 (DU-145) greater than 98000 nM, a GI50 (SK-OV-3) greater than 85000 nM and a GI50 (NCI-H460) of 26000 nM.
With `COc1ccc(/C=C\c2cc(OC)c(OC)c(OC)c2)c(O[C@@H]2O[C@H](C(=O)O)[C@@H](O)[C@H](O)[C@H]2O)c1O` the GI50 (DU-145) was 4400 nM, the GI50 (SK-OV-3) was 2300 nM and the GI50 (NCI-H460) was 3000 nM.
Compound `COc1ccc(/C=C\c2cc(OC)c(OC)c(OC)c2)cc1O` [COMBRETASTATIN A4] has a GI50 (DU-145) of 1 nM.
In the case of `COc1ccc(/C=C\c2cc(OC)c(OC)c(OC)c2)c(O)c1O` [COMBRETASTATIN A-1], the IC50 [1] is reported as 1100 nM, the GI50 (DU-145) is reported as 13 nM and the GI50 (NCI-H460) is reported as 46 nM.
